CSC inhib = blocks cancer stem cells; cancer stem cell-like cells viability, luminescence; inhibition, % at 7.5 µM; 1.1% of 300,000 active; AID 2717; in the data active = inhibition above about 75%; tested in HMLE shEcad cells
SKKanGAS inh = blocks kanamycin growth of S. pyogenes SKKanGAS strain; BacTiter-Glo, 6 h; 1.3% of 300,000 active; inhibition, % at 7.5 µM; AID 1662;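 active = mean replicate score, as percent of positive control median, at least 50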;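 also: strain carries kanamycin resistance gene driven by streptokinase promoter and grows in 40 µg/ml kanamycin; loss of luminescence reflects streptokinase promoter inhibition or plain growth inhibition; 0% = median of DMSO wells and 100% = positive control at its reference dose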
Mdm2 MdmX PPI = human Mdm2/MdmX binding inhibition. SaOS-2 split-luciferase Mdm2/MdmX complementation, luminescence. 3% of 330,000 active. inhibition, % at 8 µM. AID 485346;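 active = inhibition of at least 50% at 8 µM in the primary screen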
Target sequence (O15151 whole entry, looked up): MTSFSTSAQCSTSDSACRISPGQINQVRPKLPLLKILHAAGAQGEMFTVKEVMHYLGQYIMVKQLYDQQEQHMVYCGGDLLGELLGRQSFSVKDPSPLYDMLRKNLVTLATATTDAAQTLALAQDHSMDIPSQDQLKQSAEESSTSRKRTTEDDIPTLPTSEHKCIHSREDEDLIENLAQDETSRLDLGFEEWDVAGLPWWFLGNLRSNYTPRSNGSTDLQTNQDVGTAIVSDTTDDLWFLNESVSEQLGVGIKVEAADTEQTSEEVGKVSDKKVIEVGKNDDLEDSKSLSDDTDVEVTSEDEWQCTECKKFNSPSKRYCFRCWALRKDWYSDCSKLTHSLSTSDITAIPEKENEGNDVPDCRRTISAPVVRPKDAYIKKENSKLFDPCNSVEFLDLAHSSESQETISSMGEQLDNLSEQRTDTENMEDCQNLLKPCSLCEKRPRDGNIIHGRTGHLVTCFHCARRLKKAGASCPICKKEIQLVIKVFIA
Target sequence (Q00987 whole entry, looked up): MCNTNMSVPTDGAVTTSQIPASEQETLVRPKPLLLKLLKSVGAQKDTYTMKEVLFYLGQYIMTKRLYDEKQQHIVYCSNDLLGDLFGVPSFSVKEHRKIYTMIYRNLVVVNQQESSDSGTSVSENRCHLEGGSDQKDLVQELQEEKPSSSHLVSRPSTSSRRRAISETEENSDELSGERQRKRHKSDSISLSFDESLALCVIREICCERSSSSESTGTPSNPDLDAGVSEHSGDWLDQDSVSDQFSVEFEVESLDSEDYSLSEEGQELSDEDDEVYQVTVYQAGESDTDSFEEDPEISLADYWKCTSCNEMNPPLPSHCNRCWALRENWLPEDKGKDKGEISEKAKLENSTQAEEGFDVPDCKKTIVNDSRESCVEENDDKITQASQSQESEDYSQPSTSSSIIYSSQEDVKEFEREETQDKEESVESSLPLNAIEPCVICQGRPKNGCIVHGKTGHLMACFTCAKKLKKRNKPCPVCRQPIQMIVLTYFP
Beta cell apopt = blocks beta cell apoptosis | AID 435005 | INS-1E cytokine-induced death, ATP luminescence, 48 h; percent of positive-control rescue, neutral wells zero | protection from apoptosis, % (concentration not given with the values) | 0.8% of 300,000 active;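 active = Every replicate reaches about 75%, or at least half do and their mean reaches it too, limit read from the data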;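 also: 0% = cytokine-treated negative control wells and 100% = positive control rescue; higher means more ATP so stronger rescue from cytokine killing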
UPR CHOP act = activators of apoptotic arm of unfolded protein response (CHOP). activation, % at 10 µM. 0.34% of 330,000 active. CHO-CHOP luciferase reporter, UPR activation, luminescence; percent of tunicamycin response over DMSO baseline;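 active = at 10 µM dose, activation of 40% or more, normalized to positive control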;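 also: 100% = tunicamycin at 10 µg/mL and 0% = DMSO alone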
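Assay system: CHO-CHOP cells, stable luciferase reporter of PERK-eIF2a-CHOP signalling / Buffer or medium: F12 plus 10% serum / Compound dosing: one dose, 10 µM in 0.5% DMSO / Times: 6 h compound treatment, 37 °C / Technique: luciferase luminescence / Read-out: % reporter activation, DMSO baseline versus tunicamycin full activation / Benchmarks: tunicamycin and DMSO controls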
UPR XBP1 act = adaptive UPR (XBP1) activation | CHO-XBP1 luciferase reporter, IRE1-XBP1 UPR activation, luminescence; percent of tunicamycin response, DMSO as zero | activation, % at 20 µM | 0.33% of 330,000 active;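 active = versus positive control, 20 µM dose yields 30% or more activation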;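 also: 100% = tunicamycin at 10 µg/mL and 0% = DMSO only wells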
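Material – CHO cell line with stable XBP1 luciferase reporter · Buffer or medium – F12 plus 10% FBS · Compound – single point, 20 µM final compound, 1% DMSO · Schedule – 16-18 h cell attachment at 37 °C, then 6 h compound exposure · Signal – Steady-Glo luminescence read · Benchmarks – high control tunicamycin 10 µg/mL final, low control DMSO vehicle only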
Mdm2-MdmX conf = confirmation of human Mdm2/MdmX interaction inhibitors | Mdm2-MdmX binding, luminescent assay | AID 489028 | inhibition, % at 8 µM | 55% of 10,000 active | shares compounds with Mdm2 MdmX PPI; in the data active = inhibition above about 40%
FLuc counter = counter-screen for Mdm2/MdmX inhibitors: full-length luciferase; shares compounds with Mdm2 MdmX PPI; SaOS-2 full-length luciferase counterscreen, luminescence; inhibition, % at 8 µM; 77% of 6,200 active; AID 504607;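 active = mean inhibition at 8 µM reaching about 37%, which flags the compound as non-specific, limit read from the data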;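 also: p53-null SaOS-2 cells with luciferase driven by a doxycycline-inducible promoter; compound on cells about two nights before reading with doxycycline added after day one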
Starred values were filed as active, the others as inactive; . = no result shown. Only some compounds are listed: those with a hit (about 4.8% of all), similar ones and a draw of the others.

SMILES	CSC inhib	SKKanGAS inh	Mdm2 MdmX PPI	Beta cell apopt	UPR CHOP act	UPR XBP1 act	Mdm2-MdmX conf	others
Cc1nnc2c3ccccc3c(-c3cccs3)nn12	-5	13	54*	-7	1	8	35	FLuc counter=53*
COc1ccc(/C=C2\Sc3ccc(C(=O)N4CCN(Cc5ccccc5)CC4)cc3N(C)C2=O)cc1OC	4	71*	61*	26	3	5	14
COc1cccc(CNc2cccc3cccnc23)c1O	12	-2	4	14	5	5	.
COCCNC(=O)/C(C#N)=C/c1ccc(O)c([N+](=O)[O-])c1	-5	5	16	4	1	-2	.
Cc1sc2ncnc(N3CCC(C(=O)Nc4nc(-c5cccs5)cs4)CC3)c2c1C	-1	40	86*	31	13	1	93*	FLuc counter=43*
O=C(Nc1ccc(S(=O)(=O)N2CCOCC2)cc1)c1ccc(Cl)cc1Cl	-10	19	30	-1	1	0	.
COc1cc(-c2cc(C(=O)Nc3cccc(C(C)=O)c3)c3ccccc3n2)cc(OC)c1OC	13	21	61*	.	8	6	40	FLuc counter=82*
Cc1nn(CC(=O)N2CCN(c3ccc(Cl)cc3)CC2)c(=O)c2cccn12	0	-6	30	-1	-2	-2	.
CCc1ccc(O)c(N=Cc2cccc(C)c2O)c1	10	5	21	-3	2	1	.
CC(=O)S[C@@H]1CC2=CC(=O)CC[C@]2(C)[C@H]2CC[C@@]3(C)[C@@H](CC[C@@]34CCC(=O)O4)[C@H]12	-2	1	57*	-3	3	-5	36
O=C(NNC(=O)c1cc(S(=O)(=O)N2CCOCC2)c(Cl)cc1Cl)c1ccccc1F	-15	.	15	-1	0	-2	.
CC(C)(C)c1ccc(CN2N=Nc3ccccc3S2(=O)=O)cc1	-3	4	67*	15	-5	-5	47*	FLuc counter=59*
COc1ccc2c(c1)[nH]c(=O)c1sc3ccccc3c12	-4	26	60*	22	4	11	19
CSc1ncc(Cl)c(C(=O)Nc2nnc(SC/C=C/c3ccccc3)s2)n1	37	35	10	5	-2	-2	.
O=C(O)c1cccc(N/N=C/c2cc(Br)cc(Br)c2O)c1	-3	-14	-15	-6	4	0	.
Cc1c(C(=O)c2ccccc2C(=O)O)sc2ccccc12	-3	6	9	-2	-1	-2	.
CCCCN(CC)CCCNC(=O)c1cc2c(=O)n(C)c3ccccc3c2n1C	3	2	69*	9	-1	-1	23
O=C(Nc1ccc(N2CCN(C(=O)c3ccco3)CC2)c(Cl)c1)c1cc2ccccc2o1	-7	40	100*	47	-5	-6	75*	FLuc counter=51*
CCOc1ccccc1NC(=O)c1cc(C(=O)c2cc(Br)ccc2O)coc1=N	-5	.	55*	2	0	-3	60*	FLuc counter=69*
O=S(=O)(Cc1ccccc1)c1cnc2ccccc2n1	4	2	59*	-15	-1	-7	14
COc1ccccc1N1CCN(c2nc3ccccc3nc2C(C#N)C(=O)OC(C)C)CC1 (stereo unspecified)	8	25	17	10	0	-2	.
O=C(Nc1nnc(-c2ccc(F)cc2)o1)c1cc(Cl)sc1Cl	.	105*	62*	.	0	1	38	FLuc counter=38*
O=c1c2cc3ccccc3n2cnn1Cc1ccccc1F	-11	4	54*	-5	-5	1	41*	FLuc counter=84*
COc1ccc(-c2cn(-c3ccccc3)c(=S)[nH]2)cc1OC	-7	4	94*	-5	4	-6	-45
Cc1csc(SCC(=O)Nc2sc3c(c2C#N)CCC3)n1	.	29	-21	-1	-3	3	.

Screening results deposited in PubChem BioAssay by several laboratories.
